pEC50, pIC50: −log10 of the molar value. ≈ marks a conversion by molar mass, not a printed value. Calls of active or inactive are those of the source. No cut-off for these calls is given here.
Experiments:
Acinetobacter baumannii [1] = assay: Potentiation of colistin-induced antimicrobial activity against Acinetobacter baumannii ATCC 19606 assessed as fold reduction in colistin MIC after 16 hrs by broth microdilution assay; type: functional, ATCC 19606 = CIP 70.34 = JCM 6841
Summary of the method: (§1)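 Analogue at a fixed 60 μM unless otherwise noted, combined with colistin against the Gram-negative strain. Potentiation is read as the fold reduction in colistin MIC relative to colistin alone. A. baumannii 3941/4106 and K. pneumoniae C3/B9 are primary clinical isolates with genomically encoded colistin resistance.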

Acinetobacter baumannii [2] = assay: Antibacterial activity against Acinetobacter baumannii ATCC 17978 after 16 hrs by broth microdilution assay; type: organism-based
Staphylococcus aureus [3] = assay: Antibacterial activity against methicillin-resistant Staphylococcus aureus ATCC 43300 after 16 hrs by broth microdilution assay; type: functional; conditions: for MIC: ATCC 43300, 16 h
Acinetobacter baumannii [4] = assay: Potentiation of colistin-induced antimicrobial activity against Acinetobacter baumannii ATCC 17978 assessed as fold reduction in colistin MIC after 16 hrs by broth microdilution assay; type: functional; summary of the method: as §1
Klebsiella pneumoniae [5] = assay: Antibacterial activity against Klebsiella pneumoniae isolate C3 after 16 hrs by broth microdilution assay; conditions: for MIC: […]
Escherichia coli [6] = assay: Antibacterial activity against Escherichia coli ATCC 25922 after 16 hrs by broth microdilution assay; type: organism-based
Acinetobacter baumannii [7] = assay: Antibacterial activity against Acinetobacter baumannii isolate 4106 after 16 hrs by broth microdilution assay; type: organism-based
Acinetobacter baumannii [8] = assay: Antibacterial activity against Acinetobacter baumannii isolate 5075 after 16 hrs by broth microdilution assay; type: organism-based
Acinetobacter baumannii [9] = assay: Antibacterial activity against Acinetobacter baumannii ATCC 19606 after 16 hrs by broth microdilution assay; type: organism-based, ATCC 19606 = CIP 70.34 = JCM 6841; conditions: for MIC: […]
Staphylococcus aureus [10] = assay: Antibiofilm activity against methicillin-resistant Staphylococcus aureus ATCC 43300 assessed as dispersion of preformed biofilm after 24 hrs by crystal violet staining based method
Acinetobacter baumannii [11] = assay: Antibacterial activity against Acinetobacter baumannii ATCC 17978 expressing mcr1 gene after 16 hrs by broth microdilution assay; type: organism-based; conditions: in vitro
Acinetobacter baumannii [12] = assay: Antibacterial activity against Acinetobacter baumannii isolate 3941 after 16 hrs by broth microdilution assay; type: organism-based
Staphylococcus aureus [13] = assay: Antibiofilm activity against methicillin-resistant Staphylococcus aureus ATCC 43300 assessed induction of dispersion of preformed biofilm after 24 hrs by crystal violet staining based method; type: functional, organism-based; conditions: ATCC 43300, 24 h
Klebsiella pneumoniae [14] = assay: Antibacterial activity against Klebsiella pneumoniae ATCC 2146 expressing NDM1 gene after 16 hrs by broth microdilution assay; type: organism-based; conditions: for MIC: […]
Klebsiella pneumoniae [15] = assay: Antibacterial activity against Klebsiella pneumoniae isolate B9 after 16 hrs by broth microdilution assay; conditions: in vivo
Staphylococcus aureus [16] = assay: Inhibition of biofilm formation in methicillin-resistant Staphylococcus aureus ATCC 43300 after 24 hrs by crystal violet staining based method; type: functional, organism-based; conditions: ATCC 43300, 24 h
Summary of the method: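 Read-out is the IC50, taken as the compound concentration that inhibits 50% of MRSA 43300 biofilm formation.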

Escherichia coli [17] = assay: Antibacterial activity against Escherichia coli ATCC 25922 expressing mcr1 gene after 16 hrs by broth microdilution assay; type: organism-based; conditions: in vitro
Escherichia coli [18] = assay: Potentiation of colistin-induced antimicrobial activity against Escherichia coli ATCC 25922 assessed as fold reduction in colistin MIC after 16 hrs by broth microdilution assay; type: functional; summary of the method: as §1
Klebsiella pneumoniae [19] = assay: Potentiation of colistin-induced antimicrobial activity against Klebsiella pneumoniae ATCC 2146 expressing NDM1 gene assessed as fold reduction in colistin MIC after 16 hrs by broth microdilution assay; type: functional; summary of the method: as §1
Acinetobacter baumannii [20] = assay: Potentiation of colistin-induced antimicrobial activity against Acinetobacter baumannii isolate 4106 assessed as fold reduction in colistin MIC after 16 hrs by broth microdilution assay; type: functional; summary of the method: as §1
Acinetobacter baumannii [21] = assay: Potentiation of colistin-induced antimicrobial activity against Acinetobacter baumannii isolate 5075 assessed as fold reduction in colistin MIC after 16 hrs by broth microdilution assay; type: functional; summary of the method: as §1
Klebsiella pneumoniae [22] = assay: Potentiation of colistin-induced antimicrobial activity against Klebsiella pneumoniae isolate B9 assessed as fold reduction in colistin MIC after 16 hrs by broth microdilution assay; type: functional; summary of the method: as §1
Acinetobacter baumannii [23] = assay: Potentiation of colistin-induced antimicrobial activity against Acinetobacter baumannii ATCC 17978 expressing mcr1 gene assessed as fold reduction in colistin MIC after 16 hrs by broth microdilution assay; type: functional; summary of the method: as §1
Escherichia coli [24] = assay: Potentiation of colistin-induced antimicrobial activity against Escherichia coli ATCC 25922 expressing mcr1 gene assessed as fold reduction in colistin MIC after 16 hrs by broth microdilution assay; type: functional; summary of the method: as §1
Klebsiella pneumoniae [25] = assay: Potentiation of colistin-induced antimicrobial activity against Klebsiella pneumoniae isolate B9 after 16 hrs by broth microdilution assay; type: functional, organism-based; summary of the method: as §1
Klebsiella pneumoniae [26] = assay: Potentiation of colistin-induced antimicrobial activity against Klebsiella pneumoniae isolate B9 after 16 hrs in presence of 0.01% triton X-100 by broth microdilution assay; type: functional, organism-based
Acinetobacter baumannii [27] = assay: Potentiation of colistin-induced antimicrobial activity against Acinetobacter baumannii isolate 4106 after 16 hrs in presence of 0.01% triton X-100 by broth microdilution assay; type: functional, organism-based
Staphylococcus aureus [28] = assay: Potentiation of vancomycin-induced antibacterial activity against methicillin-resistant Staphylococcus aureus ATCC 43300 assessed as dispersion of preformed biofilm after 24 hrs by crystal violet staining based method; type: functional, organism-based; conditions: ATCC 43300, 24 h
Klebsiella pneumoniae [29] = assay: Potentiation of colistin-induced antimicrobial activity against Klebsiella pneumoniae isolate C3 assessed as fold reduction in colistin MIC after 16 hrs by broth microdilution assay; type: functional; summary of the method: as §1

| SMILES | fold change (FC) (Acinetobacter baumannii [1]) | MIC (Acinetobacter baumannii [2]) | MIC (Staphylococcus aureus [3]) | fold change (FC) (Acinetobacter baumannii [4]) | MIC (Klebsiella pneumoniae [5]) | MIC (Escherichia coli [6]) | MIC (Acinetobacter baumannii [7]) | MIC (Acinetobacter baumannii [8]) | MIC (Acinetobacter baumannii [9]) | EC50 (Staphylococcus aureus [10]) | MIC (Acinetobacter baumannii [11]) | MIC (Acinetobacter baumannii [12]) | pEC50 (Staphylococcus aureus [13]) | MIC (Klebsiella pneumoniae [14]) | MIC (Klebsiella pneumoniae [15]) | pIC50 (Staphylococcus aureus [16]) | MIC (Escherichia coli [17]) | fold change (FC) (Escherichia coli [18]) | also measured |
| --- | --- | --- | --- | --- | --- | --- | --- | --- | --- | --- | --- | --- | --- | --- | --- | --- | --- | --- | --- |
| CCCCn1cc(-c2ccnc(N)n2)c2cc(Br)ccc21.Cl | 16 | > 200 µM | 50 µM | 16 | > 200 µM | > 200 µM | > 200 µM | > 200 µM | > 200 µM | Not Active | > 200 µM | > 200 µM | < 3.80 | > 200 µM | > 200 µM | 4.42 | > 200 µM | 16 |  |
| CCCn1cc(-c2ccnc(N)n2)c2ccc(Br)cc21.Cl | 16 |  | 200 µM |  |  |  |  |  |  | Not Active |  |  | < 3.80 |  |  | 4.46 |  |  | Activity (Acinetobacter baumannii [2]): Toxic; Activity (Klebsiella pneumoniae [5]): Toxic; Activity (Acinetobacter baumannii [7]): Toxic; Activity (Acinetobacter baumannii [8]): Toxic; Activity (Acinetobacter baumannii [9]): Toxic; Activity (Acinetobacter baumannii [12]): Toxic; Activity (Klebsiella pneumoniae [14]; in vitro): Toxic; Activity (Klebsiella pneumoniae [15]): Toxic |
| CN(C)c1nccc(-c2c[nH]c3ccc(Br)cc23)n1.Cl |  | > 200 µM | 100 µM |  | > 200 µM | > 200 µM | > 200 µM | > 200 µM | > 200 µM | Not Active | > 200 µM | > 200 µM | < 3.80 | > 200 µM | > 200 µM | 4.63 | > 200 µM |  |  |
| CCCn1cc(-c2ccnc(N)n2)c2cc(Br)ccc21.Cl |  | > 200 µM | 100 µM | 16 | > 200 µM | > 200 µM | > 200 µM | > 200 µM | > 200 µM |  | > 200 µM | > 200 µM |  | > 200 µM | > 200 µM | 4.16 | > 200 µM | 16 | fold change (FC) (Klebsiella pneumoniae [19]): 16; fold change (FC) (Acinetobacter baumannii [20]): 64; fold change (FC) (Acinetobacter baumannii [21]): 128; fold change (FC) (Klebsiella pneumoniae [22]): 512; fold change (FC) (Acinetobacter baumannii [23]): 4; fold change (FC) (Escherichia coli [24]): 4; Activity (Klebsiella pneumoniae [25]): Active |
| Nc1nccc(-c2c[nH]c3ccccc23)n1 |  |  |  |  |  |  |  |  |  |  |  |  |  |  |  | < 4.00 |  |  | Activity (Klebsiella pneumoniae [26]): inactive; Activity (Staphylococcus aureus [3]): inactive; Activity (Acinetobacter baumannii [27]): inactive |
| Nc1nccc(-c2c[nH]c3ccc(Br)cc23)n1 |  |  | 200 µM (≈ 57.8 µg/mL) |  |  |  |  |  |  |  |  |  | 3.86 |  |  | 4.75 |  |  | pEC50 (Staphylococcus aureus [28]): 4.04 |
| Cl.Nc1nccc(-c2c[nH]c3cc(Br)ccc23)n1 |  |  | > 200 µM | 2 |  |  |  |  |  |  |  |  |  |  |  | 4.06 |  | 0 | fold change (FC) (Klebsiella pneumoniae [19]): 2; fold change (FC) (Acinetobacter baumannii [20]): 64; fold change (FC) (Acinetobacter baumannii [21]): 4; fold change (FC) (Klebsiella pneumoniae [22]): 64; fold change (FC) (Acinetobacter baumannii [23]): 32; fold change (FC) (Escherichia coli [24]): 2 |
| CC(C)Cn1cc(-c2ccnc(N)n2)c2cc(Br)ccc21.Cl | 16 | > 200 µM |  | 16 | > 200 µM | > 200 µM | > 200 µM | > 200 µM | > 200 µM |  | > 200 µM | > 200 µM |  | > 200 µM | > 200 µM | < 4.00 | > 200 µM | 16 |  |
| Cc1ccc2[nH]cc(-c3ccnc(N)n3)c2c1.Cl |  | > 200 µM |  |  | > 200 µM | > 200 µM | > 200 µM | > 200 µM | > 200 µM |  | > 200 µM | > 200 µM |  | > 200 µM | > 200 µM | < 4.00 | > 200 µM |  | Activity (Klebsiella pneumoniae [26]): inactive; Activity (Staphylococcus aureus [3]): inactive; Activity (Acinetobacter baumannii [27]): inactive |
| CNc1nccc(-c2c[nH]c3ccc(Br)cc23)n1.Cl | 16 | > 200 µM | 100 µM |  | > 200 µM | > 200 µM | > 200 µM | > 200 µM | > 200 µM |  | > 200 µM | > 200 µM | 4.14 | > 200 µM | > 200 µM | 4.54 | > 200 µM |  | fold change (FC) (Klebsiella pneumoniae [29]): 512; pEC50 (Staphylococcus aureus [28]): 4.15; Activity (Klebsiella pneumoniae [25]): Active |

— ChEMBL document CHEMBL4196121, “Meridianin D Analogues Display Antibiofilm Activity against MRSA and Increase Colistin Efficacy in Gram-Negative Bacteria” (ACS Med Chem Lett, 2018)
